Results collected from several papers.
Lines come from different studies, so protocols differ. Converted amounts (≈) assume the structure as drawn.
Organism: Escherichia coli

Structure (SMILES) | test | system | setting | measurement | result
O=C(N/N=C/c1ccc([N+](=O)[O-])o1)c1ccc(O)cc1 | microbial growth |  |  | MIC90 | 31.2 µg/mL (≈ 114 µM)
COC(=O)c1cc(-c2cccc(NC(=O)Nc3cc(Cl)ccc3Cl)c2)on1 | microbial growth, broth dilution | ATCC25922 |  | MIC | > 64 µg/mL
CC1(C)S[C@@H]2[C@H](NC(=O)[C@H](N)c3ccccc3)C(=O)N2[C@H]1C(=O)O | microbial growth, well diffusion | ATCC35218 | 60000 µg/mL | inhibition zone | 15 mm
COC(=O)c1cc(-c2cccc(NC(=S)Nc3ccc(Cl)cc3)c2)on1 | microbial growth, broth dilution | ATCC25922 |  | MIC | > 64 µg/mL
O=C(Sc1cccccc1=O)c1ccccc1 | microbial growth, broth dilution | ATCC35218 |  | MIC80 | 19.8 µM (≈ 4.8 µg/mL)
CC(C)CCCCCCCCCCCCCCc1cc(O)cc(O)c1 | microbial growth |  |  | IC50 | 47.3 µM
COC(=O)c1cc(-c2cccc(NC(=O)Nc3ccc(F)c(F)c3)c2)on1 | microbial growth, broth dilution | ATCC25922 |  | MIC | > 64 µg/mL
C[C@H]1NCc2cc(-c3ccc4c(=O)c(C(=O)O)cn(C5CC5)c4c3OC(F)F)ccc21 | microbial growth, broth dilution |  |  | MIC90 | 0.25 µg/mL (≈ 0.586 µM)
O=C(Nc1cccc(-c2cc(C(=O)O)no2)c1)Nc1ccc(Cl)c(Cl)c1 | microbial growth, broth dilution | ATCC25922 |  | MIC | > 64 µg/mL
CC(C)CCCCCCCCCCCCc1cc(O)cc(O)c1 | microbial growth |  |  | IC50 | 78.1 µM
Cc1c(NN=C(C#N)C2=NC(=O)CS2)c(=O)n(-c2ccccc2)n1C | microbial killing, broth dilution |  |  | MBC | 0.25 µg/mL (≈ 0.705 µM)
C[n+]1c(/C=C/c2ccc(O)cc2)cc(/C=C2\Sc3ccccc3N2CCCN2CCCC2)c2ccccc21.[I-] | microbial growth, broth dilution | ATCCBAA2469 |  | MIC | 16 µg/mL
O=C(N[C@H](CO)[C@H](O)c1ccc([N+](=O)[O-])cc1)C(Cl)Cl | microbial growth |  |  | MIC90 | 15.6 µg/mL (≈ 48.3 µM)
CCC(CCCCCCCCCCc1cc(O)cc(O)c1)C(C)C (centres unmarked) | microbial growth |  |  | IC50 | 34.3 µM
